This is an account of results in PubChem BioAssay.

Activity calls are given as the source filed them. Cut-off read from the data, not from the text of the source, unless noted: active = inhibition above about 30%; inactive = the rest.

Assay [1] is described as follows: Her2 expression decrease, cell viability multiplex – SKBR3 breast tumor cells, AlphaScreen, ATP viability, primary screen (AID 461;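 active = Her2 level under about 52% in both replicate screens, with viability over 70% of control, limit read from the data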;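 for Her2 level: lower value means less Her2 protein in the cells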;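 for viability: percent of carrier control wells set as 100% viability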). The conditions noted are these: SKBR3 Her2 protein level, 18-24 h, measured here: SKBR3 viability, ATP luminescence, at 10 µM. On the technique in general: Alpha assays give light when donor and acceptor beads are brought close together.

For assay [2], the target named is Receptor tyrosine-protein kinase erbB-2 (Homo sapiens) (UniProt P04626). The assay is described as above. The conditions noted are these: 18-24 h, at 10 µM, stronger effect = lower value.
Assay [3] can be described thus: reduced viability of SK-BR-3 breast cancer cells – cell-based, 24 h, human, pilot screen (AID 572;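 active = viability at or below 10% of carrier control in both of two separate runs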;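 note: compound exposure lasted between 18 and 24 h rather than exactly 24 h; 100% = carrier-treated control wells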). The conditions noted are these: SK-BR-3 viability, CellTiter-Glo luminescence, at 10 µM, stronger effect = lower value. A general note: In ATP-based viability assays light output follows the ATP content of the culture.
Assay [4] in a line: HUVEC growth inhibition – cell-based, human, primary screen (AID 575;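 active = viability at or below 30% in both replicate assays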;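 note: 100% = median of untreated cell wells with 0.1% DMSO on each plate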). The conditions noted are these: HUVEC proliferation, CellTiter-Glo luminescence, 72 h; at 10 µM; stronger effect = lower value. In short, it runs like this: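 material = primary HUVEC, no more than 12 passages | input = 1250 cells per well | controls = vehicle and MePR control wells | measured by = CTG luminescence | times = 72 h compound incubation | format = collagen-coated 384-well format | read-out = % viability vs DMSO wells | doses = single 10 µM dose, 0.1% DMSO, from 5x medium stock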

A short description of assay [5]: H69AR cell proliferation blockers – human, duplicate replicates, primary screen (AID 580;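 active = viability at or under a set limit in both replicates, limit being median viability minus 3 SD, cut at about 48% in these data, passing the limit was not always enough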;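 note: 100% = mean luminescence of untreated wells and 0% = no signal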). The conditions noted are these: H69AR lung tumor cells viability, ATP luminescence, 72 h; at 10 µM; stronger effect = lower value.
The nature of assay [6]: MRP1 drug-resistance reversers in H69AR cells – cell-based, doxorubicin co-treatment, pilot screen (AID 601;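 active = viability loss from added drug above about 55%, and viability with drug at most 40%, in both replicates, limit read from the data, passing the limit was not always enough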). The conditions noted are these: CellTiter-Glo, 72 h, at 10 µM; for differential viability (reversal): stronger effect = higher value.
Assay [7] is described as follows: yeast transport mutant growth inhibition pilot in 384-well plates, post-Golgi transport modulator project (AID 636; in the data active = inhibition above about 31%). The conditions noted are these: absorbance 615 nm, about 18 h, stronger effect = higher value.
Assay [8] is described as follows: growth suppression of yeast trafficking mutant, preliminary HTS, modulators of trafficking downstream of Golgi apparatus project, 1536-format plate, OD 615 nm (AID 637). The conditions noted are these: yeast transport mutant growth, absorbance 615 nm, 18 h; stronger effect = higher value.
The mark [9] stands for this setting: H69AR cells + 2 uM doxorubicin, measured here: viability with 2 uM doxorubicin, stronger effect = lower value.
[10] abbreviates: H69AR cells, compound alone cytotoxicity.

Sequence of Receptor tyrosine-protein kinase erbB-2 (Homo sapiens) (P04626 whole entry, looked up): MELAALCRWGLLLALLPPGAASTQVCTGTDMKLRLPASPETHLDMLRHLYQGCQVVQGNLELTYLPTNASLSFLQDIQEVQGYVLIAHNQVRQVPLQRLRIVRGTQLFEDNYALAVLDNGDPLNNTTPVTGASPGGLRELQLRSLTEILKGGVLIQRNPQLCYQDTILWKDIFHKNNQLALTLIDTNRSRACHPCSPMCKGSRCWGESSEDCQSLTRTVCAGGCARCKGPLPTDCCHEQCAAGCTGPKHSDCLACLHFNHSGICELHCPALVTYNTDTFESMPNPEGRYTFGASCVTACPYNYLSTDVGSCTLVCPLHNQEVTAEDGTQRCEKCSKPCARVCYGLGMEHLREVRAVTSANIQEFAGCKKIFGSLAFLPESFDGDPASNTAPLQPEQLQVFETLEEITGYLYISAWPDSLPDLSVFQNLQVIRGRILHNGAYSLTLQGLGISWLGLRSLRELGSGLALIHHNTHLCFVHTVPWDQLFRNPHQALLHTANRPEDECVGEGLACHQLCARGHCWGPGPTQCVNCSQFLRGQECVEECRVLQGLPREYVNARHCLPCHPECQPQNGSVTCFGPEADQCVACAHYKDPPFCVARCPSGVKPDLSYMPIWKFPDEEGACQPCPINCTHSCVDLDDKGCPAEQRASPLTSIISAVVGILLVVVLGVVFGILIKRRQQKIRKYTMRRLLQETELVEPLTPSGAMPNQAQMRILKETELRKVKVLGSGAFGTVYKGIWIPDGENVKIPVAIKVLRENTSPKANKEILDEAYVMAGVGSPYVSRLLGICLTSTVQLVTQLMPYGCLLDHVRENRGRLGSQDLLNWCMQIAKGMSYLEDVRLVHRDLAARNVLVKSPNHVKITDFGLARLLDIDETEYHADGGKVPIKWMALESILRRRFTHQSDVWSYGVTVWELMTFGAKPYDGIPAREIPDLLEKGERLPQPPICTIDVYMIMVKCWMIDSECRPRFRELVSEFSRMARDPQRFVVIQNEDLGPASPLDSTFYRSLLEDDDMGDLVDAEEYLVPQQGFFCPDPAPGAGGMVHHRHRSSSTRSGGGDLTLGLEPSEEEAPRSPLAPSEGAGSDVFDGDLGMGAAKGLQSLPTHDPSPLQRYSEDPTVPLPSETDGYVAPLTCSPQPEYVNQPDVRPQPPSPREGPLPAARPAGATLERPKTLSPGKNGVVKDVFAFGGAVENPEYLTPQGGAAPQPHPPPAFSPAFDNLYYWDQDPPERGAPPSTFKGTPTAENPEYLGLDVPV

One may read the viability as a read-out of living cells in per cent, often relative to untreated cells. As a reminder, the inhibition is the drop in the measured response relative to a control, in per cent. Turning to `O=S(=O)(c1ccc(S(=O)(=O)N2CCN3CCCC3C2)cc1)N1CCCC1` (stereo not given), the viability in assay [1] is 80.5%; in assay [3], 80.5% (inactive); in assay [4], 104% (inactive); in assay [5], 98.9% (inactive); in assay [6] (setting [9]) it was 82.8%; in assay [6] (setting [10]) it was 98.9%. Moreover, the Her2 level in assay [2] was 90.5% (inactive). The differential viability (reversal) in assay [6] (H69AR cells + 2 uM doxorubicin) was 16.1% (inactive). Moreover, the inhibition in assay [7] is -0.77% (inactive); in assay [8] it was 0.17% (inactive).

Take `CSCCC(NS(=O)(=O)c1ccc2c(c1)oc(=O)n2C)C(=O)NC1CCCCC1` (stereo not given): the viability was 91% in assay [1]; 91% (inactive) in assay [3]; 87.4% (inactive) in assay [4]; 103% (inactive) in assay [5]; 90.1% in assay [6] (setting [9]); 103% in assay [6] (setting [10]). In addition, the Her2 level in assay [2] is 110% (inactive). In addition, in assay [6] (H69AR cells + 2 uM doxorubicin), the differential viability (reversal) is 12.6% (inactive). For the same molecule, the figures for the inhibition in assay [7] and in assay [8] were 0.9% (inactive) and -3.17% (inactive), respectively.

On to `O=C(CCN1C(=O)C2C3C=CC(C3)C2C1=O)Nc1c(F)cc(F)cc1Br` (stereo not given), for which the viability in assay [1] was 99.5%; in assay [3], 99.5% (inactive); in assay [4], 90.2% (inactive); in assay [5], 103% (inactive); in assay [6] (setting [9]) it was 82.6%; in assay [6] (setting [10]), 103%. The Her2 level in assay [2] was 91.5% (inactive). The differential viability (reversal) in assay [6] (H69AR cells + 2 uM doxorubicin) was 20.3% (inactive). Further, the inhibition is 1.08% (inactive) in assay [7] and -4.13% (inactive) in assay [8].

For the molecule `O=C(CCC(=O)N1CCc2ccccc2C1)N1CCN(S(=O)(=O)c2ccccc2)CC1`, the viability in assay [1] is 82%; in assay [3], 82% (inactive); in assay [4], 84.4% (inactive); in assay [5], 90.6% (inactive); in assay [6] (setting [9]), 91.2%; in assay [6] (setting [10]) it was 90.6%. Further, the Her2 level in assay [2] was 116% (inactive). In assay [6] (H69AR cells + 2 uM doxorubicin), the differential viability (reversal) was -0.59% (inactive). Also, the values for the inhibition in assay [7] and in assay [8] were 4.81% (inactive) and 12.9% (inactive), respectively.

On to `Cn1nnnc1SCC(=O)NCc1ccco1`, for which the viability in assay [1] was 95%; in assay [3], 95% (inactive); in assay [4], 91.8% (inactive); in assay [5], 95.8% (inactive); in assay [6] (setting [9]), 86.3%; in assay [6] (setting [10]) it was 95.8%. The Her2 level in assay [2] was 110% (inactive). For the same molecule, in assay [6] (H69AR cells + 2 uM doxorubicin), the differential viability (reversal) was 9.46% (inactive). Moreover, the inhibition in assay [7] was 1.2% (inactive); in assay [8], -6.72% (inactive).

Turning to `O=C1NC(Nc2ccccn2)(C(F)(F)F)C(=O)N1c1ccc(F)cc1` (stereo not given), the viability in assay [1] was 102%; in assay [3] it was 102% (inactive); in assay [4] it was 107% (inactive); in assay [5], 103% (inactive); in assay [6] (setting [9]) it was 103%; in assay [6] (setting [10]), 103%. Also, the Her2 level in assay [2] was 89% (inactive). For the same molecule, the differential viability (reversal) in assay [6] (H69AR cells + 2 uM doxorubicin) is -0.015% (inactive). Moreover, the figures for the inhibition in assay [7] and in assay [8] were -5.47% (inactive) and 1.64% (inactive), respectively.

Take `COc1ccc(Oc2c(C)oc3cc(OC(=O)N4CCOCC4)ccc3c2=O)cc1`: the viability in assay [1] was 91%; in assay [3], 91% (inactive); in assay [4], 105% (inactive); in assay [5], 101% (inactive); in assay [6] (setting [9]), 101%; in assay [6] (setting [10]), 101%. In addition, in assay [2], the Her2 level was 99% (inactive). In addition, in assay [6] (H69AR cells + 2 uM doxorubicin), the differential viability (reversal) was -0.51% (inactive). Moreover, the figures for the inhibition in assay [7] and in assay [8] were -5.6% (inactive) and -5.08% (inactive), respectively.

In the case of `Cc1ccc(C2N(c3ccc(Cl)c(Cl)c3)C(=O)C3CCCN32)o1` (stereo not given), the viability is 99% in assay [1]; 99% (inactive) in assay [3]; 78.7% (inactive) in assay [4]; 96.2% (inactive) in assay [5]; 89.4% in assay [6] (setting [9]); 96.2% in assay [6] (setting [10]). For the same molecule, the Her2 level in assay [2] was 82.5% (inactive). In addition, the differential viability (reversal) in assay [6] (H69AR cells + 2 uM doxorubicin) was 6.78% (inactive). The inhibition in assay [7] is -1.45% (inactive); in assay [8], 0.32% (inactive).

As to `CCCC(=O)Nc1ccc2oc(-c3cccnc3)nc2c1`, the viability is 109% in assay [1]; 109% (inactive) in assay [3]; 93.6% (inactive) in assay [4]; 88.5% (inactive) in assay [5]; 96% in assay [6] (setting [9]); 88.5% in assay [6] (setting [10]). In addition, in assay [2], the Her2 level is 94% (inactive). Also, the differential viability (reversal) in assay [6] (H69AR cells + 2 uM doxorubicin) is -7.42% (inactive). Also, the inhibition was -4% (inactive) in assay [7] and 10% (inactive) in assay [8].

`Cn1c(SCC(=O)N2CCN(c3cccc(Cl)c3)CC2)nnc1-c1ccncc1`: the viability was 84% in assay [1]; 84% (inactive) in assay [3]; 49.4% (inactive) in assay [4]; 79.8% (inactive) in assay [5]; 98.3% in assay [6] (setting [9]); 79.8% in assay [6] (setting [10]). For the same molecule, the Her2 level in assay [2] is 76% (inactive). Moreover, in assay [6] (H69AR cells + 2 uM doxorubicin), the differential viability (reversal) is -18.5% (inactive). For the same molecule, the inhibition is 3.59% (inactive) in assay [7] and -1.33% (inactive) in assay [8].

For the molecule `CCOC(=O)CSc1nc2c(c(-c3ccc(C)o3)c1C#N)CCCC2`, the viability in assay [1] is 89.5%; in assay [3] it was 89.5% (inactive); in assay [4] it was 65.8% (inactive); in assay [5], 73.8% (inactive); in assay [6] (setting [9]), 67%; in assay [6] (setting [10]) it was 73.8%. The Her2 level in assay [2] was 88.5% (inactive). The differential viability (reversal) in assay [6] (H69AR cells + 2 uM doxorubicin) is 6.76% (inactive). Moreover, the values for the inhibition in assay [7] and in assay [8] were 0.26% (inactive) and -2.46% (inactive), respectively.

As to `CC(=O)N1CCN(C(C)=O)C1c1ccccc1`, the viability in assay [1] is 93.5%; in assay [3] it was 93.5% (inactive); in assay [4], 77.9% (inactive); in assay [5], 91.4% (inactive); in assay [6] (setting [9]), 89.1%; in assay [6] (setting [10]), 91.4%. In assay [2], the Her2 level is 136% (inactive). In addition, the differential viability (reversal) in assay [6] (H69AR cells + 2 uM doxorubicin) was 2.34% (inactive). The inhibition was 3.46% (inactive) in assay [7] and -7% (inactive) in assay [8].

On to `CC(=O)OC1c2ccccc2C(=O)N1c1ccccc1C` (stereo not given), for which the viability in assay [1] was 100%; in assay [3] it was 100% (inactive); in assay [4], 99.9% (inactive); in assay [5], 105% (inactive); in assay [6] (setting [9]), 91.2%; in assay [6] (setting [10]), 105%. Moreover, the Her2 level in assay [2] is 106% (inactive). Further, the differential viability (reversal) in assay [6] (H69AR cells + 2 uM doxorubicin) was 14.2% (inactive). The inhibition in assay [7] was 0.64% (inactive); in assay [8] it was 0.83% (inactive).

On to `FC(F)(F)c1nnc2sc(-c3cccs3)nn12`, for which the viability in assay [1] is 102%; in assay [3] it was 102% (inactive); in assay [4], 93.9% (inactive); in assay [5], 113% (inactive); in assay [6] (setting [9]) it was 93%; in assay [6] (setting [10]), 113%. The Her2 level in assay [2] is 86.5% (inactive). Also, the differential viability (reversal) in assay [6] (H69AR cells + 2 uM doxorubicin) was 19.7% (inactive). Moreover, the inhibition in assay [7] was -7.43% (inactive); in assay [8], 4.6% (inactive).

For the molecule `O=S(NCc1ccco1)C12CC3CC(CC(C3)C1)C2` (stereo not given), the viability in assay [1] was 104%; in assay [3], 104% (inactive); in assay [4], 93.5% (inactive); in assay [5], 88% (inactive); in assay [6] (setting [9]), 84%; in assay [6] (setting [10]) it was 88%. Also, the Her2 level in assay [2] is 116% (inactive). The differential viability (reversal) in assay [6] (H69AR cells + 2 uM doxorubicin) was 3.96% (inactive). Besides, the results for the inhibition in assay [7] and in assay [8] were -1.08% (inactive) and -5.4% (inactive), respectively.

As for `CCn1nc(C(=O)OCC(=O)N2CCc3ccccc32)c2ccccc2c1=O`, the viability in assay [1] is 99.5%; in assay [3] it was 99.5% (inactive); in assay [4] it was 88.2% (inactive); in assay [5], 96.8% (inactive); in assay [6] (setting [9]) it was 94.6%; in assay [6] (setting [10]) it was 96.8%. The Her2 level in assay [2] was 106% (inactive). In addition, in assay [6] (H69AR cells + 2 uM doxorubicin), the differential viability (reversal) is 2.27% (inactive). For the same molecule, the inhibition in assay [7] is 1.41% (inactive); in assay [8], -11.2% (inactive).
